Assay results pooled from the literature.
Protocols differ between the studies behind these lines.
MAPK14: Mitogen-activated protein kinase 14 (MAPK14, Homo sapiens, UniProt Q16539)
Dihydrofolate reductase: Dihydrofolate reductase (Bos taurus, UniProt P00376)
HTR1A: 5-hydroxytryptamine receptor 1A (HTR1A, Homo sapiens, UniProt P08908)

COc1cc(C=O)ccc1O
IC50 (Sucrase-isomaltase, intestinal (Si, Rattus norvegicus, UniProt P23739); enzyme activity, inhibitor, absorbance): 1350 µM

c1ccc(-c2[nH]ccc2-c2ccnc3ccccc23)nc1
IC50 (MAPK14; enzyme activity, inhibitor, ADP detection): > 30 µM

CNCc1cc(-c2cc(O)ccc2OC(F)(F)F)ccc1F
IC50 (Estrogen receptor (ESR1, Homo sapiens, UniProt P03372, Y537S); coactivator recruitment, TR-FRET): ~18 µM

COc1ccc(N2N=C(C(C)=O)SC2=C(C#N)C(=O)c2ccc(Nc3cnccn3)cc2)cc1
IC50 (Dihydrofolate reductase; enzyme activity, inhibitor): 3.82 µM

c1ccc(-c2n[nH]cc2-c2ccncn2)nc1
IC50 (MAPK14; enzyme activity, inhibitor, ADP detection): 1.5 µM

N=c1sc(C(=O)c2ccc(Nc3cnccn3)cc2)nn1-c1ccc([N+](=O)[O-])cc1
IC50 (Dihydrofolate reductase; enzyme activity, inhibitor): 4.48 µM

COc1ccccc1N1CCN(CC(C(=O)NC(C)(C)C)c2ccccc2)CC1 (stereo not drawn)
IC50 (HTR1A; cAMP, antagonist, TR-FRET): 0.376 µM

CN1CCC(CNc2ccc3ncc(-c4cccc(OC(F)(F)F)c4)n3n2)CC1
IC50 (HTR1A; cAMP, agonist): 7.13 µM

Cc1cc(O)c(-c2ccc([C@@H](C)CN(C)C)cc2)c2c1[nH]c(=O)c1sccc12
IC50 (Cyclin-dependent kinase 14, with cyclin Y (CDK14, Homo sapiens, UniProt O94921); enzyme activity, inhibitor): > 1 µM

NC/C(=C\F)COc1cccc(Cn2c(=S)[nH]c(=O)c3[nH]cnc32)c1
IC50 (Amine oxidase [copper-containing] 3 (Rattus norvegicus, UniProt O08590); enzyme activity, inhibitor): 0.005 µM

c1ccc(Cc2[nH]nc(-c3ccccn3)c2-c2ccnc3ccccc23)cc1
IC50 (MAPK14; enzyme activity, inhibitor, ADP detection): 5.2 µM

COc1ccc(-n2nc(C(=O)c3ccc(Nc4cnccn4)cc3)sc2=N)cc1
IC50 (Dihydrofolate reductase; enzyme activity, inhibitor): 11.7 µM
